Most compounds without a hit are left out; they make up all but 3% or so of the library.
hiPSC survival = enhancers of single-cell hiPSC survival, primary screen, ATPlite luminescence. AID 602274, 2012. survival enhancement, % at 20 µM. 100% = ROCK inhibitor wells, 0% = DMSO. actives 0.044% (n = 360,000); in the data active = survival enhancement above about 18%;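 also: cells exposed to compounds for 16 hours before the ATP read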
Apaf-1 inh = inhibitors of human Apaf-1 apoptosome, primary screen, biochemical, DEVD-Rh110 fluorescence, uHTS | Apoptotic protease-activating factor 1 (Homo sapiens), O14727 | reconstituted apoptosome caspase-3 activity | inhibition, % at 20 µM | actives 0.71% (n = 330,000); active = inhibition of at least 40% at 20 µM;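 also: plate controls were DMSO wells for no effect and DEVD-CHO caspase inhibitor wells for full effect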
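System: Apoptosome proteins | Medium: Hepes pH 7.5 with detergent and BSA | Also added: Cytochrome c trigger plus (Z-DEVD)2-Rh110 caspase-3 substrate | Incubation: 30 min compound preincubation, 50 min activation, room temperature | Detection: Rhodamine 110 fluorescence at Ex 480/Em 540 nm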
UBC13 polyUb = UBC13 polyubiquitin chain formation inhibitors, primary screen, biochemical, TR-FRET, uHTS; inhibition, % at 20 µM; AID 485273, 2010; actives 0.47% (n = 330,000); Ubiquitin-conjugating enzyme E2 N (Homo sapiens), P61088; in the data active = inhibition above about 45%, passing the limit was not always enough
Target sequence (P61088 whole entry, looked up): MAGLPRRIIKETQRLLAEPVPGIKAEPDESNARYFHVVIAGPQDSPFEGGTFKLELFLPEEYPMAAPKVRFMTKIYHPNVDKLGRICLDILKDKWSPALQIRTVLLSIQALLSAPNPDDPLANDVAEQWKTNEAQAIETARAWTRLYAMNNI
MPTP block = mitochondrial permeability transition pore inhibitors, primary screen, biochemical, isolated mouse mitochondria, absorbance; Ca2+ swelling absorbance, 30 min; inhibition, % at 10 µM; actives 1.4% (n = 360,000);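 active = inhibition of 50% or more, scaled per plate between neutral and stimulator controls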;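 also: 0% = DMSO wells given calcium and 100% = 1 mM EGTA wells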
beta cell repl = inducers of MIN6 beta-cell proliferation, primary screen, ATP luminescence, uHTS; MIN6 cells proliferation, ATPlite luminescence, 48 h; cells starved in 0.2% serum; 100% = growth in 10% serum; proliferation, % at 10 µM; actives 0.29% (n = 330,000);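 active = compounds whose signal lies at least 3.5 SD above the mean of all wells on their plate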;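 also: 0% = DMSO-treated cells in low-serum medium and 100% = 10% serum control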
Exocytosis inh = LAMP-1 surface exposure blockers, TALL-104 cells – cell-based, flow cytometry, MLPCN library, primary screen | TALL-104 LAMP-1 surface exposure; cells stimulated with thapsigargin and PMA | actives 0.66% (n = 360,000) | inhibition, % at 10 µM;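 active = inhibition above about 55%, limit read from the data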
Granule exo CP1 = inhibitors of lytic granule exocytosis, confirmation, TALL-104 cells, flow cytometry, Cherry Pick01 | LAMP-1 externalization; stimulated with PMA plus thapsigargin | actives 11% (n = 1,500) | shares compounds with Exocytosis inh | inhibition, % at 10 µM | AID 651954, 2012; in the data active = inhibition above about 60%;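 also: 0% = stimulated vehicle wells and 100% = unstimulated wells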
Active calls of the source: *; nt = no result given.

SMILES	hiPSC survival	Apaf-1 inh	UBC13 polyUb	MPTP block	beta cell repl	Exocytosis inh	Granule exo CP1
Cc1ccc(S(=O)(=O)N2[C@@H](Cc3ccccc3)CO[C@H]2CC(=O)c2ccc(F)cc2)cc1	nt	nt	nt	1	nt	-2	nt
CC1CCN(C(=O)COC(=O)c2ccc([N+](=O)[O-])o2)CC1	-2	2	-6	-3	2	2	nt
Cc1[nH]n(-c2ccccc2)c(=O)c1C(=O)Nc1ccccc1	0	6	3	0	0	-3	nt
Clc1nc(CN2CCCCC2)nc2sc3c(c12)CCCC3	-1	10	1	-1	-5	98*	-12
CNc1nc(NCc2ccccc2)c2ccccc2n1	0	-8	27	5	-3	6	nt
OC(c1ccccc1)(c1ccc(F)cc1)C(c1ccccc1)N1CCOCC1 (stereo not drawn)	2	12	10	2	-7	98*	10
Cc1ccc(Cl)cc1N1CCN(S(=O)(=O)c2cccc(S(=O)(=O)N3CCCC3)c2)CC1	1	5	-7	3	-1	77*	-7
c1ccc(C2=NOC(c3nnc(-c4ccccc4)o3)C2)cc1 (stereo not drawn)	-3	2	2	0	3	91*	-13
O=C1NC(=S)S/C1=C\c1ccc(SCc2ccco2)o1	3	nt	nt	13	nt	-11	nt
CC(=O)N1c2ccc(S(=O)(=O)NCC3CCC(C(=O)NC4CCCCC4C)CC3)cc2CC1C (stereo not drawn)	0	-12	1	2	-1	4	nt
O=C(Nc1ncccn1)c1cc([N+](=O)[O-])cc([N+](=O)[O-])c1	3	-2	-14	-3	0	-1	nt
Cc1cccn2c(=O)c3cc(C(=O)NCCc4ccccc4)c(=N)n(Cc4ccco4)c3nc12	0	27	5	-1	0	78*	42
O=C(NCc1ccc2c(c1)OCO2)C12CN(Cc3ccccc3)CC1C(c1cccc([N+](=O)[O-])c1)=NO2 (stereo not drawn)	-1	16	-38	0	-5	100*	-5
CC(C)(C)[C@@H]1COC(=O)[C@@H](Cc2ccc(F)cc2)C/C=C\C[C@H](CC(=O)N(CCO)Cc2ccccc2)C(=O)N1	2	21	-15	3	-5	57*	-16
COc1ccc(S(=O)(=O)NC2CC2)cc1Cl	1	-6	6	0	-1	1	nt
Cc1cccc(COCC(CC(C)C)N2CCN(C(=O)c3ccc(C(C)(C)C)cc3)CCC2=O)c1 (stereo not drawn)	-1	38	6	-2	-8	66*	-4
CN(c1ccc(OCc2ccc([N+](=O)[O-])cc2)cc1)S(=O)(=O)c1ccccc1	0	19	1	2	0	61*	-14
CCOC(=O)c1cc(NC(=O)Nc2ccccc2Cl)c(C)nc1C	-1	-4	20	-1	1	-2	nt
Cc1ccc(Cc2c(-c3ccco3)nc3c4ccccc4ccn23)cc1	-3	nt	nt	0	nt	58*	0
COc1ccc(COc2ccc3ccc(=O)oc3c2)cc1	0	3	-3	0	-2	86*	-14
CCC(=C(c1ccc(OC)cc1)c1ccc(OC)cc1)c1cn(CC(O)CN2CCN(C)CC2)c2ccccc12 (stereo not drawn)	-2	nt	nt	-1	nt	89*	83*
O=[N+]([O-])c1ccc2nc(-c3cccnc3)[nH]c2c1	-1	1	-15	-1	-5	-2	nt
COc1cc(NC(=O)c2c(-c3ccccc3Cl)noc2C)c2ncccc2c1	0	-10	8	4	-4	82*	-7
COc1ccccc1N(CC(=O)Nc1cccc(C(F)(F)F)c1)S(C)(=O)=O	0	3	8	0	-1	80*	-10
COc1cc2c(C(=O)N3CCN(C)CC3)c(C)n(-c3ccccc3)c2cc1Br	0	8	-2	-4	-2	-1	nt
SMILES	hiPSC survival	Apaf-1 inh	UBC13 polyUb	MPTP block	beta cell repl	Exocytosis inh	Granule exo CP1
CC(C)CC1NC(=O)c2ccccc2-n2c1nc1ccc(F)cc1c2=O (stereo not drawn)	nt	0	10	nt	3	nt	nt
COc1ccccc1-c1nnc(SC(C(=O)c2c[nH]c3ccccc23)c2ccccc2)n1C (stereo not drawn)	0	7	2	1	-6	-11	nt
CS(=O)(=O)n1nc(-c2ccc(Cl)cc2)nc1N	-2	3	-5	-3	-1	-1	nt
O=C(CN1CCC(C(=O)c2ccc3c(c2)OCCO3)CC1)Nc1ccccc1C(F)(F)F	0	21	18	1	0	88*	-3
Cc1nc(N2CCN(c3ccccn3)CC2)c2c(C)c(C(=O)N3CCN(c4ccccc4F)CC3)sc2n1	1	nt	nt	-3	nt	56*	-11
N#Cc1ccccc1S(=O)(=O)N1CCN(S(=O)(=O)c2ccc(Br)c(C(=O)O)c2)CC1	1	13	-7	0	-1	59*	-14
Nc1ncnc2c1ncn2[C@@H]1O[C@H](C(=O)Nc2cc(C(F)(F)F)cc(C(F)(F)F)c2)[C@@H](O)[C@H]1O	8	nt	nt	0	nt	2	nt
Cc1cc(O)c(-c2cc(O)c(C)cc2O)cc1O	0	3	-2	3	-4	102*	23
CCOC(=O)CCCCCC(=O)Nc1ccc2c(c1)C(=O)N([C@H](C)CO)C[C@H](C)[C@H](CN(C)C(=O)C1CCCCC1)OCCCC[C@@H](C)O2	-2	nt	nt	0	nt	0	nt
COc1cc(/C=C/C(=O)OCC(=O)NCCC2=CCCCC2)cc(OC)c1OC	1	12	5	-1	-4	-5	nt
CC(C)(C)[C@@H]1COC(=O)[C@H](Cc2ccc(F)cc2)C/C=C\C[C@@H](CC(=O)NCCO)C(=O)N1	1	-6	4	-1	4	12	nt
Cc1ccc(S(=O)(=O)Nc2ccccc2C=NNC(=O)c2ccncc2)cc1	-1	nt	nt	2	nt	6	nt
CN1CCN(c2nc3ccccc3nc2C(C#N)S(=O)(=O)c2ccccc2)CC1 (stereo not drawn)	nt	-13	4	nt	-1	nt	nt
Cc1cc(NCc2ccccn2)n2ncc(-c3ccc(Cl)cc3)c2n1	-1	7	11	-2	-4	82*	-12
CCOc1ccc(Cl)cc1CNCCCSc1nc(C)cc(C)n1	0	-1	5	-1	-5	87*	-3
CN(C)CCCn1c2c3ccccc3ccc2c2oc(=O)c3ccccc3c21	-5	nt	nt	2	nt	56*	23
COc1ccc(-c2noc(C3CCCN(S(=O)(=O)c4cccc(Cl)c4C)C3)n2)cc1OC (stereo not drawn)	-1	-3	5	-4	-3	-1	nt
CCOc1ccc(S(=O)(=O)N2CCCCC2)cc1NC(=O)c1ccccc1	-2	nt	nt	0	nt	-2	nt
CNc1c(NS(=O)(=O)c2ccc3c(c2)CCCC3)c(=O)oc2ccccc12	0	0	0	-1	0	18	nt

Assay outcomes from PubChem.
